Screens (PubChem BioAssay)
Mot1-301 SUMO = yeast Mot1-301 growth rescue at high temperature, primary screen, SUMOylation pathway inhibitor project, S. cerevisiae, ATP luminescence, 38.5C. 320,000 compounds, 1% hits. AID 2716, 2010. growth rescue, % at 18.8 µM. S. cerevisiae Mot1-301 growth rescue; percent above DMSO median, 100 means doubled;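 active = every valid replicate shows activation above 250% relative to neutral control wells; inactive = the rest, any valid replicate at or below 250%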
KCNQ1 block = inhibitors of human KCNQ1 channel, primary screen, cell-based, thallium flux, high-throughput. Potassium voltage-gated channel subfamily KQT member 1 (Homo sapiens), P51787. CHO-K1 KCNQ1, FluxOR thallium flux fluorescence; hits give high values. B-score at 10 µM. 310,000 compounds, 1.3% hits. AID 2642, 2010;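 active = compounds whose thallium flux B-score, printed positive for inhibition, exceeds three library SD while starting fluorescence stays within three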;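 note: channel opened by potassium depolarization with thallium stimulus after 20 min compound exposure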
AI-2 QS mod = Vibrio harveyi AI-2 quorum sensing modulators, primary screen, JMH597 strain, luminescence/OD600 ratio. Vibrio harveyi JMH597 AI-2 luminescence/OD600 ratio, 9 h; hits give low values; strain lacks LuxN and CqsS sensors; 0 = neutral-control median. activity change, % at 7.5 µM. 300,000 compounds, 0.4% hits. AID 2094, 2009; in the data active = activity change below about -75%, passing the limit was not always enough; inconclusive = no clear call, values can overlap the other calls;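 note: luminescence divided by OD600 gain over 9 h not by final OD600 alone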
Cl transport mod = KCC2 cotransporter modulators, thallium flux, primary screen, cell-based, HEK293 KCC2, FluoZin-2 fluorescence, MLSMR; Solute carrier family 12 member 5 (Homo sapiens), Q9H2X9; KCC2 cells, thallium flux FluoZin-2 fluorescence; B-score of Tl+ flux slope (higher = more flux/activation; lower = inhibition) at 10 µM; 190,000 compounds, 2.2% hits;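 active = thallium flux slope and its plate-corrected score both differing from the plate sample mean at a set confidence after two filtering rounds, in either direction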;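 note: slope of fluorescence scaled to starting intensity during 10 to 20 s after thallium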
Target sequence (Q9H2X9 whole entry, looked up): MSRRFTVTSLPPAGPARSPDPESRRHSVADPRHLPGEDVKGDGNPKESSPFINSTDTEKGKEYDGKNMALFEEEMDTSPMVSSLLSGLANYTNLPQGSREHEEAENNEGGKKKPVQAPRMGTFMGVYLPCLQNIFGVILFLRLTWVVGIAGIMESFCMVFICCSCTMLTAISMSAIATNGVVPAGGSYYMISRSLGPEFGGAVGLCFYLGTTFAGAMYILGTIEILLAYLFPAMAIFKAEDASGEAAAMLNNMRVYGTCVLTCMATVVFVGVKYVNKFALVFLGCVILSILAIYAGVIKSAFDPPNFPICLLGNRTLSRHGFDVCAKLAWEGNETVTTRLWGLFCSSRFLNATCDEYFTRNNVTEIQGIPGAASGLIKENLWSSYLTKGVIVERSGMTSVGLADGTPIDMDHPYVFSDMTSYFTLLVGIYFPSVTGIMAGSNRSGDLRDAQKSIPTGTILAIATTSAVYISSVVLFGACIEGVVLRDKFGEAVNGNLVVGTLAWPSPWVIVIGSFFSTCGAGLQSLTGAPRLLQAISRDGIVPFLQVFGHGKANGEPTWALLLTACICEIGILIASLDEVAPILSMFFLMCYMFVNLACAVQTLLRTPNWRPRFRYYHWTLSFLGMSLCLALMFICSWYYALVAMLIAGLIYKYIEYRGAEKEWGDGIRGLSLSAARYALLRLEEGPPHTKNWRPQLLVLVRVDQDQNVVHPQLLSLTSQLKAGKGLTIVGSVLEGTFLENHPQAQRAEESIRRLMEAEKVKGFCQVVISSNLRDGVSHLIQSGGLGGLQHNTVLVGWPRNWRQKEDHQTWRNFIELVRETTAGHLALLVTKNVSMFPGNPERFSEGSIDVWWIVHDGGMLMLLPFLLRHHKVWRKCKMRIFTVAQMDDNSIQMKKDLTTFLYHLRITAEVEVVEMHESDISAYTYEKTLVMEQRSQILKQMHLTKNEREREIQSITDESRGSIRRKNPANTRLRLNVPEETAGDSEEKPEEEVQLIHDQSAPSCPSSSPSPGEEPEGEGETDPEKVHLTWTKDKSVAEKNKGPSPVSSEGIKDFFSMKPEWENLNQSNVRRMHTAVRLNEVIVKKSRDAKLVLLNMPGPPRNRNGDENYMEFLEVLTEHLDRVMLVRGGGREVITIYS
KCNQ1 act = potentiators or activators of KCNQ1 channel, primary screen, cell-based, thallium flux, high-throughput | Potassium voltage-gated channel subfamily KQT member 1 (Homo sapiens), P51787 | CHO-K1 KCNQ1, thallium flux FluxOR fluorescence; hits give high values | B-score at 10 µM | 310,000 compounds, 0.35% hits | AID 2648, 2010;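 active = fluorescence ratio B-score, a plate-corrected score, at least three library SD, with initial intensity B-score within 5 SD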
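System: CHO-K1 cells stably expressing KCNQ1 / Medium: assay buffer for compound exposure, DMSO matched across wells / Reagent: thallium- and potassium-containing depolarizing buffer / Compound: one concentration, matched DMSO / Incubation: 20 min compound pretreatment at room temperature / Measured by: kinetic FluxOR fluorescence, 10 s baseline plus 110 s post-stimulus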
hERG protect = hERG rescue from dofetilide block, primary screen, cell-based, CHO-hERG, FluxOR thallium flux, dofetilide IC70; Voltage-gated inwardly rectifying potassium channel KCNH2 (Homo sapiens), Q12809; dofetilide IC70 present; activation (rescue from dofetilide block), less the hit threshold, % at 10 µM; 310,000 compounds, 0.51% hits; AID 1511, 2009;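 active = activation above the mean of controls blocked by dofetilide plus 5 SD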;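 note: thallium influx through hERG after potassium depolarization seen as dye fluorescence rise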
KCC2 secondary = KCC2 modulators in sodium-free buffer, confirmation, cell-based, HEK293 KCC2, thallium flux, secondary assay; shares compounds with Cl transport mod; FluoZin2 fluorescence; hits give high values; normalised thallium flux (F/F0 slope) at 10 µM; 3,700 compounds, 15% hits; AID 1713, 2009;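 active = thallium flux slope above the same plate's solvent-only control mean plus 3 SD; inconclusive = the two replicate wells disagree; inactive = no significant difference from solvent-only control wells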
KCC2 bumet counter = thallium flux persisting under bumetanide in KCC2 cells, confirmation, counter-screen for KCC2 modulator project, cell-based, HEK293 KCC2, FluoZin2, secondary assay 3 | shares compounds with Cl transport mod | HEK293-KCC2 + bumetanide/ouabain; hits give high values | normalized thallium flux at 10 µM | 3,700 compounds, 49% hits | AID 1714, 2009;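 active = thallium entry rate above the same plate's blocked-transporter control wells by more than 3 SD; inconclusive = the two repeat wells disagree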;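 note: raw slope of fluorescence over initial fluorescence between 10 and 20 s after thallium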
KCC2 secondary2 = KCC2 modulators without ouabain present, confirmation, cell-based, HEK293 KCC2, thallium flux, FluoZin2, secondary assay 2 | shares compounds with Cl transport mod | thallium flux FluoZin2 fluorescence; actives lie on both sides; F/F0 rise rate, 10–20 s post-thallium | normalized thallium flux at 10 µM | 3,700 compounds, 23% hits;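 active = thallium flux slope more than 3 SD above or below the plate's solvent-only control mean, mostly below; inconclusive = the two repeat wells disagreed; inactive = no significant shift from solvent-only controls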
HEK293 Tl flux = thallium flux modulation in parental HEK cells, confirmation, counter-screen for KCC2 modulator project, cell-based, counterscreen 1. thallium flux rate (normalised fluorescence) at 10 µM. HEK293 parental cells, thallium flux FluoZin2, ouabain; baseline-ratio fluorescence slope, 10–20 s after thallium. 3,700 compounds, 46% hits. shares compounds with Cl transport mod;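 active = thallium flux rate significantly above the same plate's solvent-only control wells, beyond their mean plus 3 SD; inconclusive = the two replicate wells gave conflicting results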
KCC2 retest ouab = KCC2 inhibitors and activators, ouabain retest, confirmation, HEK-KCC2 cells; shares compounds with Cl transport mod; HEK293-KCC2, thallium flux FluoZin2 fluorescence; bidirectional: low = inhibitor, high = activator; AID 1717, 2009; 3,700 compounds, 48% hits; raw Tl+ flux slope (below DMSO = inhibition, above = activation) at 10 µM;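 active = thallium flux slope beyond 3 SD from same-plate DMSO control mean in most replicates, usually higher, sometimes lower; inconclusive = repeat tests gave conflicting results; inactive = no significant difference from controls in most replicates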;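 note: slope of initial-normalized fluorescence between seconds 10 and 20 after thallium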
HEK counter2 = native HEK Tl+ uptake effects, second counter-screen – HEK cells, counterscreen 2, counter-screen for KCC2 modulator project, confirmation; shares compounds with Cl transport mod; HEK293 parental, thallium flux FluoZin-2 fluorescence slope; thallium flux slope at 10 µM; 3,700 compounds, 33% hits; AID 1718, 2009;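 active = thallium flux slope above the same plate's solvent-control mean plus 3 SD in both duplicate wells; inconclusive = duplicate wells that disagreed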;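 note: run without ouabain in cells lacking the KCC2 cotransporter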
A number is an active result; i = inactive; ? = inconclusive; nt = no result shown. Sampled rows, rich in hits. Any-hit rate of the full collection: about 4.2%.

SMILES | Mot1-301 SUMO | KCNQ1 block | AI-2 QS mod | Cl transport mod | KCNQ1 act | hERG protect | KCC2 secondary | KCC2 bumet counter | KCC2 secondary2 | HEK293 Tl flux | KCC2 retest ouab | HEK counter2
CCOc1ccc(N(CCCCO)C(=S)NC(=O)c2ccc(C)c(Br)c2)cc1 | i | i | i | 13 | i | i | i | 0.049 | 0.044 | 0.029 | 0.046 | 0.033
CC(C)(C)c1cc(C(=O)NNC(=O)c2ccc(C(F)(F)F)cc2)no1 | i | i | i | 64 | 9 | i | 0.028 | 0.083 | ? | 0.041 | 0.045 | 0.022
Cc1cc(C)c(C#N)c(N2CCN(Cc3ccc4c(c3)OCO4)CC2)n1 | i | i | i | nt | i | i | nt | nt | nt | nt | nt | nt
CSc1ccccc1NC(=O)c1cc(C)on1 | i | i | i | nt | i | i | nt | nt | nt | nt | nt | nt
CCOc1ccccc1N1CCN(CC(O)COc2ccc3c(C)cc(=O)oc3c2)CC1 (configuration not stated) | i | i | i | 6.3 | i | i | i | i | i | i | i | i
Cc1oc(-c2nc3ccccc3n2C)cc1C(=O)c1ccccc1 | i | i | i | -2.94 | i | i | i | i | i | i | 0.0144 | i
Cc1cccc(-c2nc(CS(=O)CC(=O)N3CCc4ccccc4C3)c(C)o2)c1 (configuration not stated) | i | i | i | nt | i | i | i | i | ? | i | ? | i
O=S(=O)(Nc1c(F)cccc1F)c1ccc(Cl)nc1 | i | i | nt | nt | i | i | nt | nt | nt | nt | nt | nt
Cn1nnnc1SC1CC(=O)N(c2ccccc2)C1=O (configuration not stated) | i | i | i | i | i | i | nt | nt | nt | nt | nt | nt
Cc1cc(C)c(S(=O)(=O)NCc2ccc3c(c2)OCO3)cc1C | i | i | i | nt | i | i | nt | nt | nt | nt | nt | nt
CCn1c(Sc2ccc([N+](=O)[O-])cn2)nnc1-c1ccco1 | i | i | i | i | i | i | nt | nt | nt | nt | nt | nt
C=C(C)C1CC=C(C)/C(=N\NC(=S)Nc2ccc(C)cc2)C1 (configuration not stated) | i | i | i | 4.6 | i | i | i | 0.022 | i | 0.012 | 0.04 | 0.011
COCc1nc2oc3ccccc3c(=O)c2cc1C(=O)OC | i | i | i | nt | i | i | nt | nt | nt | nt | nt | nt
O=C1CC(/C=C/c2ccncc2)=Nc2ccccc2N1 | i | i | i | i | i | i | nt | nt | nt | nt | nt | nt
Cc1sc2nc(CN3CCOCC3)nc(N3CCN(S(=O)(=O)c4ccccc4)CC3)c2c1C | i | nt | nt | nt | nt | nt | nt | nt | nt | nt | nt | nt
CN(CC(=O)Nc1cc(S(=O)(=O)N2CCCC2)ccc1Cl)Cc1cccs1 | i | i | i | -5.28 | i | i | ? | i | i | i | 0.0139 | i
CCn1ncc(Br)c1C(=O)Nc1c(C)nn(Cc2c(F)c(F)c(F)c(F)c2F)c1C | i | i | i | nt | i | i | nt | nt | nt | nt | nt | nt
CC1CCN(C(=O)CCNS(=O)(=O)c2ccc(Br)cc2)CC1 | i | nt | nt | nt | nt | nt | nt | nt | nt | nt | nt | nt
CN(C)S(=O)(=O)c1cccc(NC(=S)NN=C(Cc2ccccc2)Cc2ccccc2)c1 | i | i | i | 5.9 | i | i | i | 0.0099 | i | 0.014 | i | 0.016
CC1CCCCN1C(=O)CSc1nnc(-c2c[nH]c3ccccc23)o1 (configuration not stated) | i | i | i | -3.32 | i | i | i | i | 0.023 | i | i | i
CN(C)c1nc(=NCc2ccco2)ss1 | i | i | i | 45 | i | i | 0.037 | 0.06 | i | ? | 0.052 | ?
COc1ccc(/C=C/C(=O)NC(=S)NNC(=O)c2cc(OC)c(OC)c(OC)c2)cc1 | i | i | i | 4.5 | i | i | i | ? | i | i | i | i
COc1ccc(/C=C/C(=O)NC(=S)NNC(=O)c2c(-c3ccccc3)noc2C)cc1 | i | i | i | 7.1 | i | i | 0.013 | 0.037 | i | 0.018 | ? | 0.012
CCOc1ccc(N(CC(=O)Nc2c(C)n(C)n(-c3ccccc3)c2=O)S(=O)(=O)c2ccccc2)cc1 | i | i | i | -2.8 | i | i | i | i | i | i | i | i
CC(C)[C@H](NC(=O)c1cc2cc(Cl)ccc2n1C)C(=O)N[C@@H](C(=O)O)c1ccccc1 | i | i | i | nt | i | i | nt | nt | nt | nt | nt | nt
SMILES | Mot1-301 SUMO | KCNQ1 block | AI-2 QS mod | Cl transport mod | KCNQ1 act | hERG protect | KCC2 secondary | KCC2 bumet counter | KCC2 secondary2 | HEK293 Tl flux | KCC2 retest ouab | HEK counter2
Cn1c(-c2ccccc2)c(C#Cc2ccc(N)cc2)c2ccccc21 | i | nt | nt | nt | nt | nt | nt | nt | nt | nt | nt | nt
Cc1n[nH]c(=S)n1/N=C/c1cccc(OCc2ccccc2)c1 | i | i | i | 16.2 | i | i | i | 0.0268 | i | 0.014 | 0.0225 | 0.0163
Cc1cc(Oc2ccc(N)cn2)cc(C)c1Cl | i | i | i | i | i | i | nt | nt | nt | nt | nt | nt
O=C1/C(=C/c2ccc(O)cc2)SC(=S)N1Cc1cccnc1 | i | i | i | i | i | i | nt | nt | nt | nt | nt | nt
Cc1ccc(NC(=O)CCCSc2ccccc2)cc1S(=O)(=O)N1CCOCC1 | i | i | i | -3 | i | i | i | i | ? | i | i | i
CCN(CC)CCNC(=O)c1ccc(NC(=O)c2c(C)nn(-c3ccc(F)cc3)c2Cl)cc1 | i | i | i | nt | i | i | nt | nt | nt | nt | nt | nt
